PPC-1+TRAIL kill – compounds killing PPC-1 cancer cells with TRAIL present (potentiator screen, no TRAIL-free arm); actives 0.41% (n = 220,000); AID 1443; PPC-1 cells + TRAIL, ATPLite viability luminescence; cell killing (% activity), % at 4 µM or 5 µM;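 active means cell killing above 50% in the first pass at 4 µM, then a duplicate retest at 5 µM averaging 50% or more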
TRAIL sens C8 – sensitizes caspase-8 expressing cells to TRAIL. NB7+C8 cells + TRAIL, ATPlite viability luminescence. inhibition (viability loss, TRAIL sensitization), % at 10 µM. actives 1% (n = 360,000). AID 624354;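 active means compounds causing at least 50% loss of cell viability in the single-dose screen, relative to plate controls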
STAT3 blocker – reduces IL-6 driven STAT3 reporter signal. U3A cells, IL-6 STAT3-luciferase reporter, luminescence; host cell line lacks STAT1. actives 0.89% (n = 190,000). inhibition, % at 5.5 µM;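 active means inhibition above the mean inhibition across all screened compounds plus 3 SD, cut at about 44% in these data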
STAT3 activator – increases IL-6 driven STAT3 reporter signal | U3A cells, IL-6 STAT3-luciferase reporter, luminescence; 100% = signal with IL-6 EC80 alone | AID 871 | actives 0.91% (n = 190,000) | activation (% of control), % at 5.6 µM;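 active means activation above the screen-wide mean of compound activation plus 3 SD, cut at about 130% in these data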
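system = STAT3-luciferase reporter U3A cells | reagent = IL-6 stimulus at 33 ng/mL final | timing = 1 h compound pre-exposure, 6 h IL-6 stimulation, 37 °C | measured by = luminescence | evaluation = % activation versus median of IL-6-stimulated wells | control set = IL-6-only wells as 100% reference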
STAT1 inh – STAT1 signaling inhibition; NIH 3T3 STAT1-luciferase reporter, IFN-gamma, luminescence; inhibition, % at 5.5 µM; actives 0.35% (n = 200,000); AID 920;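 active means inhibition above a set limit, the mean inhibition across all tested compounds plus 3 SD, cut at about 34% in these data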
PPC1 cytotox – PPC-1 cell cytotoxicity; shares compounds with PPC-1+TRAIL kill; PPC-1 viability, ATPlite luminescence, overnight; cytotoxicity, % at 5 µM; actives 50% (n = 1,200);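 active means reconfirmed compounds whose average cytotoxicity reaches 50% or more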
Numbers stand for hits. A selection: hits, their analogues and other compounds. The true share with any hit is near 1.8%.

Screening Cc1ccc(-c2nc(-c3ccccc3)no2)c(Cl)c1 returned PPC-1+TRAIL kill 80.6, TRAIL sens C8 87.1, STAT3 blocker 100.9, STAT3 activator inactive, STAT1 inh 68.8 and PPC1 cytotox 76.6.
`CCc1nc2c(OCCC3CCCCC3)cccn2c1N(C=O)Cc1ccc(OC)cc1` gave TRAIL sens C8 inactive.
`COc1ccc(-n2nc3cc(C)c(NC(C)=O)cc3n2)cc1` gave PPC-1+TRAIL kill 64.0, TRAIL sens C8 73.6, STAT3 blocker 76.5, STAT3 activator inactive, STAT1 inh 39.0 and PPC1 cytotox 60.2.
Screening COc1ccc2c(c1)sc1nc(-c3ccccc3)cn12 returned PPC-1+TRAIL kill 93, TRAIL sens C8 96, STAT3 blocker 106, STAT3 activator inactive, STAT1 inh 71 and PPC1 cytotox 92.
For Cc1cccc(N=C2NN=C(c3c(C)[nH]c4ccccc34)CS2)c1 the results were PPC-1+TRAIL kill inactive, TRAIL sens C8 inactive, STAT3 blocker inactive, STAT3 activator inactive and STAT1 inh inactive.
For CCc1nc2c(OCc3c(C)noc3C)cccn2c1N(C=O)Cc1ccccc1 the results were TRAIL sens C8 inactive.
`O=C(c1ccco1)N1CCN(C(=O)C2Cc3ccccc3CN2S(=O)(=O)c2ccc(F)cc2)CC1` (stereo not given) gave PPC-1+TRAIL kill inactive, TRAIL sens C8 inactive, STAT3 blocker inactive, STAT3 activator inactive and STAT1 inh inactive.
For C(=N\Nc1nc(-c2ccccn2)nc2ccccc12)/c1ccccc1 the results were PPC-1+TRAIL kill 69 and PPC1 cytotox 73.
O=C(Nc1ccc2c(c1)OCCO2)c1ccc2nccnc2c1 was read as PPC-1+TRAIL kill inactive, TRAIL sens C8 67.7, STAT3 blocker 50.1, STAT3 activator inactive, STAT1 inh inactive and PPC1 cytotox inactive.
COc1ccc(NC(=O)COC(=O)/C=C/c2ccccc2[N+](=O)[O-])cc1 was read as PPC-1+TRAIL kill inactive, TRAIL sens C8 inactive, STAT3 blocker inactive, STAT3 activator inactive and STAT1 inh inactive.
`Cc1ccsc1/C=N/NC(=O)c1ccc2c(c1)OCCO2` gave PPC-1+TRAIL kill 54.1, TRAIL sens C8 75.6 and PPC1 cytotox 62.8.
For CC(C)(C)c1ccc(S(=O)(=O)NC(=O)C2(C)CCN2C(=O)Cc2ccc(-c3ccccc3)cc2)cc1 (stereo not given) the results were TRAIL sens C8 inactive.
`Cc1ccc(-c2cc3c(nn2)-c2ccccc2C3=O)cc1` gave PPC-1+TRAIL kill 89.8, TRAIL sens C8 93.3 and PPC1 cytotox 91.7.
Screening C(=N\Nc1nc2ccccc2[nH]1)/c1ccc2c(c1)OCCO2 returned PPC-1+TRAIL kill inactive and TRAIL sens C8 inactive.
For CC(C)Cn1c(N)c(C(=O)COC(=O)[C@H](C)NC(=O)c2ccccc2Cl)c(=O)n(C)c1=O the results were TRAIL sens C8 inactive.
`Cn1cnnc1SC/C(O)=C(\C#N)c1nc2ccccc2[nH]1` gave PPC-1+TRAIL kill inactive, TRAIL sens C8 inactive, STAT3 blocker inactive, STAT3 activator inactive and STAT1 inh inactive.
For Cc1ccc(-n2ncc3c(=O)n(-c4cccc(C)c4)c(=O)[nH]c32)cc1 the results were TRAIL sens C8 inactive.
For CNC(=S)N/N=C(\C)c1ccc(N2CCOCC2)cc1 the results were PPC-1+TRAIL kill inactive, TRAIL sens C8 inactive, STAT3 blocker inactive, STAT3 activator inactive, STAT1 inh inactive and PPC1 cytotox inactive.
O=c1cc(-c2ccccc2)oc2cccc(O)c12 was read as TRAIL sens C8 inactive.
Screening Cc1[nH]n(-c2ccccc2)c(=O)c1C(C[N+](=O)[O-])c1ccc(Br)cc1 (stereo not given) returned PPC-1+TRAIL kill inactive, TRAIL sens C8 inactive, STAT3 blocker inactive, STAT3 activator inactive, STAT1 inh inactive and PPC1 cytotox inactive.
For O=C(Oc1ccccc1)N1CCCCC1 the results were TRAIL sens C8 inactive.
`Cc1cc(NC(=O)c2ccc3c(c2)OCCO3)ccc1NC(=O)c1ccco1` gave PPC-1+TRAIL kill 51.4, TRAIL sens C8 63.1, STAT3 blocker inactive, STAT3 activator inactive, STAT1 inh inactive and PPC1 cytotox inactive.
For Cn1c(CNC(=O)Cc2ccc3c(c2)OCO3)nnc1SCc1ccccc1 the results were PPC-1+TRAIL kill inactive, TRAIL sens C8 inactive, STAT3 blocker inactive, STAT3 activator inactive, STAT1 inh inactive and PPC1 cytotox inactive.
Screening CC1(C(=O)NCCC#N)CCN1C(=O)c1ccccc1CCc1ccccc1 (stereo not given) returned TRAIL sens C8 inactive.
`CCCCN1C[C@H](CSC)[C@@H](CC(=O)Nc2ccc(Br)cc2)C1=O` gave TRAIL sens C8 inactive.
COc1cc(/C=C(\C#N)c2nc3ccccc3[nH]2)cc(OC)c1O was read as PPC-1+TRAIL kill inactive, TRAIL sens C8 inactive, STAT3 blocker inactive, STAT3 activator inactive and STAT1 inh inactive.
CCn1c(C(=O)N2CCc3ccccc3C2)cc2oc3ccccc3c21 was read as PPC-1+TRAIL kill inactive, TRAIL sens C8 inactive, STAT3 blocker inactive, STAT3 activator inactive, STAT1 inh inactive and PPC1 cytotox inactive.
O=C(O)CCC(=O)Nc1ccc(F)cc1 was read as PPC-1+TRAIL kill inactive, TRAIL sens C8 inactive, STAT3 blocker inactive, STAT3 activator inactive, STAT1 inh inactive and PPC1 cytotox inactive.
CCCn1c(NC(=O)C2CCN(S(=O)(=O)c3cccs3)CC2)nc2ccccc21 was read as PPC-1+TRAIL kill inactive, TRAIL sens C8 inactive, STAT3 blocker inactive, STAT3 activator inactive, STAT1 inh inactive and PPC1 cytotox inactive.
N=C(N)n1ncc2c1CCCC2=O was read as TRAIL sens C8 inactive.
`COCc1cc(C)nc2sc(C(=O)Nc3nccs3)c(N)c12` gave PPC-1+TRAIL kill inactive, TRAIL sens C8 inactive, STAT3 blocker inactive, STAT3 activator inactive and STAT1 inh inactive.
For [O-][n+]1cc(Cl)cc(Cl)c1 the results were TRAIL sens C8 inactive.
`O=C(Nc1nc(=O)c2ccccc2s1)c1ccccc1` gave PPC-1+TRAIL kill inactive, TRAIL sens C8 inactive, STAT3 blocker inactive, STAT3 activator inactive, STAT1 inh inactive and PPC1 cytotox inactive.
C[C@H](CO)N1C[C@H](C)[C@@H](CN(C)S(=O)(=O)c2ccc3ccccc3c2)OCc2cnnn2CCCC1=O was read as TRAIL sens C8 inactive.
`O=C(N/N=C/c1ccc2nccnc2c1)c1ccccc1O` gave PPC-1+TRAIL kill 62.8 and PPC1 cytotox 63.3.

Bioassay records: PubChem BioAssay, several laboratories
